Experimental data taken from ChEMBL document CHEMBL1128671, “New (2-methoxyphenyl)piperazine derivatives as 5-HT1A receptor ligands with reduced alpha 1-adrenergic activity. Synthesis and structure-affinity relationships” (J Med Chem, 1995).

Tests used:
[1] = biological target: T1, 5-hydroxytryptamine receptor 1A (Rattus norvegicus, UniProt P19327); experiment: In vitro ability to displace [3H]8-OH-DPAT from 5-hydroxytryptamine 1A receptor sites of rat brain cortex.
T1 sequence (P19327 whole entry): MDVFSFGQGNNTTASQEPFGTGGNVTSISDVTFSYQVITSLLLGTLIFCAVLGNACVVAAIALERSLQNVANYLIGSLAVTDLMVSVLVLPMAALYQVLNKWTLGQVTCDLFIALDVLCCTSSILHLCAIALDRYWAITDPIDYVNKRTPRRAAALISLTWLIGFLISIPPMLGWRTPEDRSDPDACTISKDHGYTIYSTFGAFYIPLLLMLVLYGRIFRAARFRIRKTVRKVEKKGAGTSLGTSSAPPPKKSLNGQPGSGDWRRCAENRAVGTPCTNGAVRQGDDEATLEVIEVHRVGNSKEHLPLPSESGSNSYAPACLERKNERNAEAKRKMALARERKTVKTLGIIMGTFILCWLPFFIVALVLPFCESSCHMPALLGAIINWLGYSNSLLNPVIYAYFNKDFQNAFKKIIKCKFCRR
Procedure, shortened: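 Male Wistar rat cerebral cortex membranes in 50 mM Tris-HCl with 4 mM CaCl2, 0.1% ascorbate and 10 μM pargyline. Nonspecific binding defined with 10 μM 5-HT. Read by filtration and scintillation counting. Twelve displacer concentrations, triplicate samples, two experiments. IC50/Ki obtained by nonlinear regression.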

[2] = biological target: Adrenergic receptor alpha-1 (Oryctolagus cuniculus); experiment: Antagonistic activity at Alpha-1 adrenergic receptor was performed on ring segments of rabbit thoracic aorta contracted by noradrenaline.

| Ki [1] | pA2 [2] | SMILES |
| --- | --- | --- |
| 17.5 nM |  | COc1ccccc1N1CCN(CCCCNC(=O)Cc2ccsc2)CC1 |
| 0.74 nM | 7.72 | COc1ccccc1N1CCN(CCCCNC(=O)c2cccn2C)CC1.O=C(O)/C=C/C(=O)O |
| 3.34 nM |  | COc1ccccc1N1CCN(CCCCNC(=O)c2sccc2Cl)CC1 |
| 3.8 nM | < 7 | COc1ccccc1N1CCN(CCCCNC(=O)c2ccc(C)s2)CC1 |
| 6.83 nM | < 7 | COc1ccccc1N1CCN(CCNC(=O)c2ccsc2)CC1 |
| 3.09 nM |  | COc1ccccc1N1CCN(CCNC(=O)c2sccc2C)CC1 |
| 1.53 nM |  | COc1ccccc1N1CCN(CCCCNC(=O)c2sccc2C)CC1 |
| 0.24 nM |  | COc1ccccc1N1CCN(CCNC(=O)C2CCC3CCCC32)CC1 (stereo not given) |
| 2.29 nM |  | COc1ccccc1N1CCN(CCNC(=O)c2ccc(C)s2)CC1 |
| 11.6 nM |  | COc1ccccc1N1CCN(CCCNC(=O)C2CCC3CCCC32)CC1 (stereo not given) |
| 32.1 nM |  | COc1ccccc1N1CCN(CCCCNC(=O)c2sccc2OC)CC1 |
| 0.63 nM |  | COc1ccccc1N1CCN(CCCCNC(=O)C2CCC3CCCC32)CC1 (stereo not given) |
| 4.68 nM |  | COc1ccccc1N1CCN(CCNC(=O)C2CCCC2)CC1 |
| 2.2 nM |  | COc1ccccc1N1CCN(CCCCNC(=O)c2ccsc2)CC1 |
| 321 nM |  | COc1ccccc1N1CCN(CCCNC(=O)c2cccnc2)CC1 |
| 0.38 nM | 8.53 | COc1ccccc1N1CCN(CCCCNC(=O)C2CC3C=CC2C3)CC1 (stereo not given) |
| 20.3 nM |  | COc1ccccc1N1CCN(CCNC(=O)c2ccc[nH]2)CC1 |
| 1.88 nM |  | COc1ccccc1N1CCN(CCCCNC(=O)C2CCCC2)CC1 |
| 2.34 nM | 9.16 | COc1ccccc1N1CCN(CCCCNC(=O)c2cccs2)CC1 |
| 12.5 nM |  | COc1ccccc1N1CCN(CCCCNC(=O)c2ccc[nH]2)CC1 |
| 362 nM |  | COc1ccccc1N1CCN(CCNC(=O)c2cccnc2)CC1 |
| 0.12 nM |  | COc1ccccc1N1CCN(CCNC(=O)C2CC3CCC2C3)CC1 (stereo not given) |
| 0.27 nM |  | COc1ccccc1N1CCN(CCNC(=O)C2CC3C=CC2C3)CC1 (stereo not given) |
| 1.19 nM | < 7 | COc1ccccc1N1CCN(CCNC(=O)c2cccn2C)CC1 |
| 0.23 nM |  | COc1ccccc1N1CCN(CCCCNC(=O)C2CC3CCC2C3)CC1 (stereo not given) |

| SMILES | Ki [1] | pA2 [2] |
| --- | --- | --- |
| COc1ccccc1N1CCN(CCCCNC(=O)c2ccco2)CC1 | 55.7 nM |  |
| COc1ccccc1N1CCN(CCNC(=O)Cc2ccsc2)CC1 | 32.3 nM |  |
| COc1ccccc1N1CCN(CCCNC(=O)c2ccc[nH]2)CC1 | 201 nM |  |
| COc1ccccc1N1CCN(CCCCNC(=O)c2cccnc2)CC1 | 25.2 nM |  |
